# Numbering of substitutions follows the chain as printed.
# Target: GDP-mannose transporter Vrg4 (Saccharomyces cerevisiae) (UniProt P40107)
# Test: crystal structure
# Details: not given
row,stoichiometry N,Molecule
1,2,GDP-mannose transporter Vrg4 (from UniProt P40107 1-337) (natural protein)

# Target: T1, wild type Vrg4 (Saccharomyces cerevisiae, UniProt P40107)
# T1 sequence (P40107 1-337): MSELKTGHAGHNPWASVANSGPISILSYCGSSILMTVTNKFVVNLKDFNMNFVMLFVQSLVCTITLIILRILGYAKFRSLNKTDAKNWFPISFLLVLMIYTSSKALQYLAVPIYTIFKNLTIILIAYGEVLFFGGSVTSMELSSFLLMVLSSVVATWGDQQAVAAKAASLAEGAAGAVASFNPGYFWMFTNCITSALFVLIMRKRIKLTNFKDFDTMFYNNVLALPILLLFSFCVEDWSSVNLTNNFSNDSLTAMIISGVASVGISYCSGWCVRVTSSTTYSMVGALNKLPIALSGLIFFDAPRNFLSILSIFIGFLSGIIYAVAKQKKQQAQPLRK
# Test: Competition / IC50 of 3H-GMP uptake into wild type Vrg4 proteoliposomes
# Assay type: biochemical
# Details: competition assay, n=4
row,Competition of transport (recognition by the binding site),Molecule
1,most effective competitors of transport,"Nc1nc2c(ncn2[C@@H]2O[C@H](COP(=O)(O)OP(=O)(O)O[C@H]3O[C@H](CO)[C@@H](O)[C@H](O)[C@@H]3O)[C@@H](O)[C@H]2O)c(=O)[nH]1 [GDP-M, GDP-mannose]"
2,very poorly recognised,Nc1nc2c(ncn2[C@@H]2O[C@H](CO)[C@@H](O)[C@H]2O)c(=O)[nH]1 [guanosine]
3,can also compete,"Nc1nc2c(ncn2[C@@H]2O[C@H](COP(=O)(O)OP(=O)(O)O[C@H]3O[C@H](CO)[C@@H](O)[C@H](O)[C@H]3O)[C@@H](O)[C@H]2O)c(=O)[nH]1 [GTP-G, GDP-glucose]"
4,most effective competitors of transport,"Nc1nc2c(ncn2[C@@H]2O[C@H](COP(=O)(O)O)[C@@H](O)[C@H]2O)c(=O)[nH]1 [GMP, guanine monophosphate]"
5,can also compete,Nc1nc2c(ncn2[C@@H]2O[C@H](COP(=O)(O)OP(=O)(O)O)[C@@H](O)[C@H]2O)c(=O)[nH]1 [GDP]
6,cannot inhibit,O=P(O)(O)OP(=O)(O)O [Pyrophosphate]
7,can also compete,"C[C@@H]1O[C@H](OP(=O)(O)OP(=O)(O)OC[C@H]2O[C@@H](n3cnc4c(=O)[nH]c(N)nc43)[C@H](O)[C@@H]2O)[C@@H](O)[C@H](O)[C@@H]1O [GDP-F, GDP-fucose]"
8,very poorly recognised,Nc1nc2c(ncn2[C@@H]2O[C@@H]3COP(=O)(O)O[C@H]3[C@H]2O)c(=O)[nH]1 [cyclic GMP]

# Target: T2, Vrg4 (Saccharomyces cerevisiae, UniProt P40107)
# T2 sequence (P40107 1-337): T1 sequence (P40107 1-337)
# Test: not given
# Assay type: biochemical
# Details: internal substrate; 0.5 μM 3H-GMP outside
# Procedure, shortened: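 Yeast Vrg4-GFP-His was galactose-induced, IMAC-purified in DDM, and then in DM reconstituted by dilution into yeast polar lipid vesicles at 80:1 lipid:protein and dialysed. Internal substrate was loaded by six freeze-thaw cycles and 0.4 μm extrusion. 4 μg protein was added to 50 μl of 20 mM Hepes pH 7.5, 50 mM KCl, 2 mM MgSO4 with 0.5 μM 3H-GMP. Samples were filtered, washed with cold water and scintillation-counted. ≥4 repeats, mean ± S.D.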
row,Transport driven by substance inside the liposome,Molecule
1,no significant transport,"Nc1ccn([C@@H]2O[C@H](COP(=O)(O)O)[C@@H](O)[C@H]2O)c(=O)n1 [CMP, cytosine monophosphate]"
2,cannot be driven,Nc1nc2c(ncn2[C@@H]2O[C@H](COP(=O)(O)OP(=O)(O)OP(=O)(O)O)[C@@H](O)[C@H]2O)c(=O)[nH]1 [GTP]
3,poor transport,"Nc1ncnc2c1ncn2[C@@H]1O[C@H](COP(=O)(O)O)[C@@H](O)[C@H]1O [AMP, adenine monophosphate]"

# Target: T3, Vrg4 Tyr114Phe (Y114F) (Saccharomyces cerevisiae, UniProt P40107, Y114F)
# T3 sequence (P40107 1-337 Y114F): T1 sequence (P40107 1-337) with Y114F
# Test: IC50 curves, Vrg4 Tyr114Phe variant proteoliposomes
# Assay type: biochemical
# Details: Tyr114Phe versus wild type
# Procedure, shortened: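 Wild-type or mutant Vrg4 was purified in DM and reconstituted at 80:1 lipid:protein into yeast polar lipid proteoliposomes. Reconstituted protein was matched by SDS-PAGE densitometry. Liposomes were substrate-loaded by freeze-thaw and extrusion. Uptake was started by adding 4 μg protein equivalent to 50 μl buffer (20 mM Hepes pH 7.5, 50 mM KCl, 2 mM MgSO4) with 0.5 μM 3H-GMP, then filtered and counted. IC50 from curves, mean of three independent experiments, s.d.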
row,Affinity relative to wild type,Molecule
1,reduced the affinity,"Nc1nc2c(ncn2[C@@H]2O[C@H](COP(=O)(O)OP(=O)(O)O[C@H]3O[C@H](CO)[C@@H](O)[C@H](O)[C@@H]3O)[C@@H](O)[C@H]2O)c(=O)[nH]1 [GDP-M, GDP-mannose]"
2,reduced the affinity,"Nc1nc2c(ncn2[C@@H]2O[C@H](COP(=O)(O)O)[C@@H](O)[C@H]2O)c(=O)[nH]1 [GMP, guanine monophosphate]"
